# In ChEMBL document CHEMBL5154945, “Discovery and Optimization of Pyrrolopyrimidine Derivatives as Selective Disruptors of the Perinucleolar Compartment, a Marker of Tumor Progression toward Metastasis” (J Med Chem, 2022):
# Experiments:
# T47D = test: Anticancer activity against human T47D cells assessed as cell growth inhibition; format: functional, cell-based; settings: dose 1-100 µM, DDE = dose-dependent effect
# A549 = test: Anticancer activity against human A549 cells assessed as cell growth inhibition; format: functional, cell-based; settings: dose 1-100 µM, DDE = dose-dependent effect
# SF-295 = test: Anticancer activity against human SF-295 cells assessed as cell growth inhibition; format: functional, cell-based; settings: dose 1-100 µM, DDE = dose-dependent effect
# UACC-62 = test: Anticancer activity against human UACC-62 cells assessed as cell growth inhibition; format: functional, cell-based; settings: dose 1-100 µM, DDE = dose-dependent effect
# [1] = target: 5-hydroxytryptamine receptor 3A (Homo sapiens) (UniProt P46098); test: Binding affinity to 5-HT3 receptor (unknown origin) at 10000 nM by radioligand displacement assay relative to control
# [2] = target: Histamine H2 receptor (Homo sapiens) (UniProt P25021); test: Binding affinity to H2 receptor (unknown origin) at 10000 nM by radioligand displacement assay relative to control
# Chain of Histamine H2 receptor (Homo sapiens) (P25021 whole entry): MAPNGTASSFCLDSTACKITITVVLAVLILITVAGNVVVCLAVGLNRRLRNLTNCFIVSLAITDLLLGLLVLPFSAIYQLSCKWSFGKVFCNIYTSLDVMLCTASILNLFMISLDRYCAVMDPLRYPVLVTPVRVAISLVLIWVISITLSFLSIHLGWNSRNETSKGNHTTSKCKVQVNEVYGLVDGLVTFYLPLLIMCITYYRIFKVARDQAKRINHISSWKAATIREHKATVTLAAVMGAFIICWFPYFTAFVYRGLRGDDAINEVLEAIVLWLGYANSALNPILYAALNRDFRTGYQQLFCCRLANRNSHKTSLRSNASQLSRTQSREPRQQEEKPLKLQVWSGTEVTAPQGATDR
# RXF 393 = test: Anticancer activity against human RXF 393 cells assessed as cell growth inhibition; format: functional, cell-based; settings: dose 1-100 µM, DDE = dose-dependent effect
# SK-MEL-2 = test: Anticancer activity against human SK-MEL-2 cells assessed as cell growth inhibition; format: functional, cell-based; settings: dose 1-100 µM, DDE = dose-dependent effect
# [3] = target: 5-hydroxytryptamine receptor 6 (Homo sapiens) (UniProt P50406); test: Binding affinity to 5-HT6 receptor (unknown origin) at 10000 nM by radioligand displacement assay relative to control
# Chain of 5-hydroxytryptamine receptor 6 (Homo sapiens) (P50406 whole entry): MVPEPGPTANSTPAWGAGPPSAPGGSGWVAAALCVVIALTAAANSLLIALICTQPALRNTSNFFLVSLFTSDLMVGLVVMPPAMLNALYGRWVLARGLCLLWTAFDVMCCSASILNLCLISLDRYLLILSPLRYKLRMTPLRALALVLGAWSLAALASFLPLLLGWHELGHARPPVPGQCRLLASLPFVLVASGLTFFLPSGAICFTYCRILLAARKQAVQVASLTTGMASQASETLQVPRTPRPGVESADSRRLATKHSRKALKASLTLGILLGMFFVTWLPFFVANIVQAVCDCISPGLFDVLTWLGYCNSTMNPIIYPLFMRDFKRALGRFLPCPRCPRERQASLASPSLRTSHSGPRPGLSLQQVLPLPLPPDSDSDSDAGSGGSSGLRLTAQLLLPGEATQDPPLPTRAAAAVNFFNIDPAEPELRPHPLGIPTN
# NCI-H460 = test: Anticancer activity against human NCI-H460 cells assessed as cell growth inhibition; format: functional, cell-based; settings: dose 1-100 µM, DDE = dose-dependent effect
# CAKI-1 = test: Anticancer activity against human CAKI-1 cells assessed as cell growth inhibition; format: functional, cell-based; settings: dose 1-100 µM, DDE = dose-dependent effect
# Histamine H1 receptor = Histamine H1 receptor (Homo sapiens, UniProt P35367); test: Binding affinity to H1 receptor (unknown origin) by radioligand displacement assay
# Chain of Histamine H1 receptor (P35367 whole entry): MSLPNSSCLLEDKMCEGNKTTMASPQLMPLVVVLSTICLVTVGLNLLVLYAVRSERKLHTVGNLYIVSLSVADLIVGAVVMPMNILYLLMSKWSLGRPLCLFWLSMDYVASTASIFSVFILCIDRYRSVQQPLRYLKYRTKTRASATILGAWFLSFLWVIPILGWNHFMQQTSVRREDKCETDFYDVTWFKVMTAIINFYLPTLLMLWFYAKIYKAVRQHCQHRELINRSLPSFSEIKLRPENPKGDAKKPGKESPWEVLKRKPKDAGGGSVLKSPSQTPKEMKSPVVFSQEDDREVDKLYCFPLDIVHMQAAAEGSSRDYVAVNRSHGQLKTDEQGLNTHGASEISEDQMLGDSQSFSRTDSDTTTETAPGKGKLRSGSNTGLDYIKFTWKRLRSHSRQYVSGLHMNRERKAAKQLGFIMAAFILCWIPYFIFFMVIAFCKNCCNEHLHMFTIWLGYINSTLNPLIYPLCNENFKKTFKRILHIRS
# HCT-116 = test: Anticancer activity against human HCT-116 cells assessed as cell growth inhibition; format: functional, cell-based; settings: dose 1-100 µM, DDE = dose-dependent effect
# [4] = target: Delta-type opioid receptor (Homo sapiens) (UniProt P41143); test: Binding affinity to DOR receptor (unknown origin) at 10000 nM by radioligand displacement assay relative to control
# [5] = target: Alpha-1D adrenergic receptor (Homo sapiens, UniProt P25100); test: Binding affinity to alpha1D receptor (unknown origin) by radioligand displacement assay
# [6] = target: Sodium-dependent noradrenaline transporter (Homo sapiens) (UniProt P23975); test: Binding affinity to NET receptor (unknown origin) at 10000 nM by radioligand displacement assay relative to control
# Chain of Sodium-dependent noradrenaline transporter (Homo sapiens) (P23975 whole entry): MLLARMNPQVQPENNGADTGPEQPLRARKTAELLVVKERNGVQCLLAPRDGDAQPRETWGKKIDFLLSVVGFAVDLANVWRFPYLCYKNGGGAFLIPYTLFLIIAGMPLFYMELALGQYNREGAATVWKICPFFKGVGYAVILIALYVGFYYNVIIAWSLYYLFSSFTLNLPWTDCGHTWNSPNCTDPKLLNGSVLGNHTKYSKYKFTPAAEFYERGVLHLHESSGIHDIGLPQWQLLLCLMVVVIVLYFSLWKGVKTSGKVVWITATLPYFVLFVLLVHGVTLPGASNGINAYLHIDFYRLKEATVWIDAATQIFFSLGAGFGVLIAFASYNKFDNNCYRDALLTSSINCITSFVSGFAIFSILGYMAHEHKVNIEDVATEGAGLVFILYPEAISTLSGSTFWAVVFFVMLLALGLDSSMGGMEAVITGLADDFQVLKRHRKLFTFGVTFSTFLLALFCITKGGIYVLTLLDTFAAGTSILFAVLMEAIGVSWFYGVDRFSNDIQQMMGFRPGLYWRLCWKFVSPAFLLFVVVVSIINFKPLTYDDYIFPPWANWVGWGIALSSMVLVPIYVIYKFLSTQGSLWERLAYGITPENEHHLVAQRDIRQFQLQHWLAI
# [7] = target: D(4) dopamine receptor (Homo sapiens) (UniProt P21917); test: Binding affinity to D4 receptor (unknown origin) at 10000 nM by radioligand displacement assay relative to control
# Chain of D(4) dopamine receptor (Homo sapiens) (P21917 whole entry): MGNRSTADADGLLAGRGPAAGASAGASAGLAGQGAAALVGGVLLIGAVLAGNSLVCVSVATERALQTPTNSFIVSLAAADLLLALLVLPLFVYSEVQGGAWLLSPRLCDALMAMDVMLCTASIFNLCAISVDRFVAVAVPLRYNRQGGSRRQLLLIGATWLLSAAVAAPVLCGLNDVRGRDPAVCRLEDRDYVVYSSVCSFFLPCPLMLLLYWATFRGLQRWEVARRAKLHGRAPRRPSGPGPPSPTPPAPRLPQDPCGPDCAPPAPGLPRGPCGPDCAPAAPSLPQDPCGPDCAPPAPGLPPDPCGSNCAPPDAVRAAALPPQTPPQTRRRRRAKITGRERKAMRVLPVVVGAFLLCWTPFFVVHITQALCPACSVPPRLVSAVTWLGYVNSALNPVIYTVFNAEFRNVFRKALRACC
# OVCAR-4 = test: Anticancer activity against human OVCAR-4 cells assessed as cell growth inhibition; format: functional, cell-based; settings: dose 1-100 µM, DDE = dose-dependent effect
# [8] = mouse, in vivo, ip, 50 mg/kg, 48 h
# [9] = target: Muscarinic acetylcholine receptor M5 (Homo sapiens) (UniProt P08912); test: Binding affinity to M5 receptor (unknown origin) at 10000 nM by radioligand displacement assay relative to control
# Chain of Muscarinic acetylcholine receptor M5 (Homo sapiens) (P08912 whole entry, the tested form may be a part): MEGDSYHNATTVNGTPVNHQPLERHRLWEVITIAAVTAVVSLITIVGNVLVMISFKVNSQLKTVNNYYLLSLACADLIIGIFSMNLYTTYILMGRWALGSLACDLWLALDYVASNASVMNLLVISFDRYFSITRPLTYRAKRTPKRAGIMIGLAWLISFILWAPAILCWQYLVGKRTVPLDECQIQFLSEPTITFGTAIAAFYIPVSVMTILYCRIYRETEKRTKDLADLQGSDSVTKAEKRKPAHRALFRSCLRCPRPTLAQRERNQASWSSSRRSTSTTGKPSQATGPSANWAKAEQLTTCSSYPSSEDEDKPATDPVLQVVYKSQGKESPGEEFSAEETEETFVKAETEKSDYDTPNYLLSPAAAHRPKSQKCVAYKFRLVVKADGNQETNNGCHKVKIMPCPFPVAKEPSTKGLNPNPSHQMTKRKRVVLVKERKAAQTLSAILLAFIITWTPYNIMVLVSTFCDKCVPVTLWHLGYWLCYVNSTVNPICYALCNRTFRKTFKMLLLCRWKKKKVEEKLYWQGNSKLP
# PC-3M [10] = test: Anticancer activity in human PC-3M cells expressing PTB/GFP fusion protein assessed as perinucleolar compartment disassembly and measured after 24 hrs by Hoechst 33342 staining based microscopic method; format: functional, cell-based
# In short: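 Imaged by high-content microscopy. Nuclei with PNC spots ≥3 and >0 scored positive. PNC prevalence % = PNC-positive nuclei/total nuclei ×100, normalized to DMSO (0% activity) and 0% PNC (−100%). IC50 from concentration-response.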
# [11] = target: D(1B) dopamine receptor (Homo sapiens) (UniProt P21918); test: Binding affinity to D5 receptor (unknown origin) at 10000 nM by radioligand displacement assay relative to control
# Chain of D(1B) dopamine receptor (Homo sapiens) (P21918 whole entry): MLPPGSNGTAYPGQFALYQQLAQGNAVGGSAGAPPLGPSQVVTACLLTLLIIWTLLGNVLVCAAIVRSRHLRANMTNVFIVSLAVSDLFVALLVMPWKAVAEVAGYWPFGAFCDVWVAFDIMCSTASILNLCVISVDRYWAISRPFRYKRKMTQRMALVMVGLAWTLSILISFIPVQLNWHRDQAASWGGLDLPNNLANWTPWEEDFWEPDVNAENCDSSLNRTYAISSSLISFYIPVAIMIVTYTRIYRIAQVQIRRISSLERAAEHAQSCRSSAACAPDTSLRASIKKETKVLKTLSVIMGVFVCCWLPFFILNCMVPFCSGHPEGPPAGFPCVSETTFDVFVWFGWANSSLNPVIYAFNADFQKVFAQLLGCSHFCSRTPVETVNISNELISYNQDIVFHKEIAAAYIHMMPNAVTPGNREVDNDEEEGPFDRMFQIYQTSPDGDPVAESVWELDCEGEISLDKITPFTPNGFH
# [12] = target: 5-hydroxytryptamine receptor 1A (Homo sapiens) (UniProt P08908); test: Binding affinity to 5-HT1A receptor (unknown origin) at 10000 nM by radioligand displacement assay relative to control
# HOP-62 = test: Anticancer activity against human HOP-62 cells assessed as cell growth inhibition; format: functional, cell-based; settings: dose 1-100 µM, DDE = dose-dependent effect
# MDA-MB-231 = test: Anticancer activity against human MDA-MB-231 cells assessed as cell growth inhibition; format: functional, cell-based; settings: dose 1-100 µM, DDE = dose-dependent effect
# PC-3M [13] = test: Antiproliferative activity against human PC-3M cells expressing PTB/GFP fusion protein assessed as inhibition of nucleolar volume measured after 24 hrs by Nucleolar-id Green Detection based confocal microscopic analysis; format: functional, cell-based
# [14] = target: Sodium-dependent serotonin transporter (Homo sapiens) (UniProt P31645); test: Binding affinity to SERT receptor (unknown origin) at 10000 nM by radioligand displacement assay relative to control
# Chain of Sodium-dependent serotonin transporter (Homo sapiens) (P31645 whole entry, looked up): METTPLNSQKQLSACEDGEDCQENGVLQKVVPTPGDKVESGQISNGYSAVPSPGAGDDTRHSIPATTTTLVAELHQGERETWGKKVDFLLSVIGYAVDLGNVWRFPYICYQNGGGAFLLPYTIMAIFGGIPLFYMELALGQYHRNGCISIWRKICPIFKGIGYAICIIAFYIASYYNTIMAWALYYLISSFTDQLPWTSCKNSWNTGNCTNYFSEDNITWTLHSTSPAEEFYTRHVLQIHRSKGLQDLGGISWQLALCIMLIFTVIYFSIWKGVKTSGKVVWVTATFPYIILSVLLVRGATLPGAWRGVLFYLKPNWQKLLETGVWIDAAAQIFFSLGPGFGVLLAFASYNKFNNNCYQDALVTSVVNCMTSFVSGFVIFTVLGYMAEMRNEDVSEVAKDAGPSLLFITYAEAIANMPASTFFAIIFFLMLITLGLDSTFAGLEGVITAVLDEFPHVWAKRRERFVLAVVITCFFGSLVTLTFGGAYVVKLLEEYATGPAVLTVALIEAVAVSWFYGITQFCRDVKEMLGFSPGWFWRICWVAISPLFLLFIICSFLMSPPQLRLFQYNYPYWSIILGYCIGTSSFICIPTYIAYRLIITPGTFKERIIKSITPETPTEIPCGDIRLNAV
# HL-60(TB) = test: Anticancer activity against human HL-60(TB) cells assessed as cell growth inhibition; format: functional, cell-based; settings: dose 1-100 µM, DDE = dose-dependent effect
# [15] = target: Mu-type opioid receptor (Homo sapiens) (UniProt P35372); test: Binding affinity to MOR receptor (unknown origin) at 10000 nM by radioligand displacement assay relative to control
# Chain of Mu-type opioid receptor (Homo sapiens) (P35372 whole entry): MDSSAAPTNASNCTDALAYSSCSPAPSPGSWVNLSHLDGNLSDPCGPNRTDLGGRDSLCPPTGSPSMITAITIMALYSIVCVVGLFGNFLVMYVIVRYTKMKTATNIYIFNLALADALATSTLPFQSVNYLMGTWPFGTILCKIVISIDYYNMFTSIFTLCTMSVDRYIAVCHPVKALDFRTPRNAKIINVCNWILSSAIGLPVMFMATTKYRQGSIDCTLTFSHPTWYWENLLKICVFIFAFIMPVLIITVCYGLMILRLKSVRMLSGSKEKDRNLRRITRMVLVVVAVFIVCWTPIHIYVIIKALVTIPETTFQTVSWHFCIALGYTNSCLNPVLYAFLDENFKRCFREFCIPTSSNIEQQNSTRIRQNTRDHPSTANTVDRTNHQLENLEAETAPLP
# UO-31 = test: Anticancer activity against human UO-31 cells assessed as cell growth inhibition; format: functional, cell-based; settings: dose 1-100 µM, DDE = dose-dependent effect
# Malme-3M = test: Anticancer activity against human Malme-3M cells assessed as cell growth inhibition; format: functional, cell-based; settings: dose 1-100 µM, DDE = dose-dependent effect
# [16] = target: 5-hydroxytryptamine receptor 2A (Homo sapiens) (UniProt P28223); test: Binding affinity to 5-HT2A receptor (unknown origin) at 10000 nM by radioligand displacement assay relative to control
# Chain of 5-hydroxytryptamine receptor 2A (Homo sapiens) (P28223 whole entry): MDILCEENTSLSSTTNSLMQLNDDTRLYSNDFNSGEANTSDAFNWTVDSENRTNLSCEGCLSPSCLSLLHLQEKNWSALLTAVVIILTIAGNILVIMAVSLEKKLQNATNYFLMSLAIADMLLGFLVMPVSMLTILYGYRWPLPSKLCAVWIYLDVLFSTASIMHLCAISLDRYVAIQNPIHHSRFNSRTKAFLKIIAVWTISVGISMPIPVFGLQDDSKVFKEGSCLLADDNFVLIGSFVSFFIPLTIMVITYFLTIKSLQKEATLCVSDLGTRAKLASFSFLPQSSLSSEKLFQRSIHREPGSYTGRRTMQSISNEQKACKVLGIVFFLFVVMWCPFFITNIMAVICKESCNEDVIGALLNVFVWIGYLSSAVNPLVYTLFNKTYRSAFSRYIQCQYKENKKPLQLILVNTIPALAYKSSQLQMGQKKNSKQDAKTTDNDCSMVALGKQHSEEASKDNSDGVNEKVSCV
# [17] = Cmax in female BALB/c mouse at 5 mg/kg, ip at 30 min by LC-MS/MS analysis; format: ADME, organism-based; set-up: time 30 min, dose 5 mg/kg, route ip; settings: in vivo, 0.5 h
# In short: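 Fed female BALB/c mice, about 6–8 weeks old and 25–30 g, received a single IP dose of 5 or 25 mpk in NMP/PEG400/HP-β-CD aqueous vehicle (0.5 mg/mL for the 5 mpk dose). Three mice per time point were sampled up to 48 h by retro-orbital bleed under isoflurane into K2EDTA. Plasma was spun at 2000 g, 4 °C, frozen at -80 °C, and assayed by LC/MS/MS.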
# EKVX = test: Anticancer activity against human EKVX cells assessed as cell growth inhibition; format: functional, cell-based; settings: dose 1-100 µM, DDE = dose-dependent effect
# NCI-H23 = test: Anticancer activity against human NCI-H23 cells assessed as cell growth inhibition; format: functional, cell-based; settings: dose 1-100 µM, DDE = dose-dependent effect
# TK-10 = test: Anticancer activity against human TK-10 cells assessed as cell growth inhibition; format: functional, cell-based; settings: dose 1-100 µM, DDE = dose-dependent effect
# SK-MEL-28 = test: Anticancer activity against human SK-MEL-28 cells assessed as cell growth inhibition; format: functional, cell-based; settings: dose 1-100 µM, DDE = dose-dependent effect
# HT-29 = test: Anticancer activity against human HT-29 cells assessed as cell growth inhibition; format: functional, cell-based; settings: dose 1-100 µM, DDE = dose-dependent effect
# [18] = Cytotoxicity against human PC-3M cells expressing PTB/GFP fusion protein assessed as reduction in ATP level and measured after 24 to 48 hrs by ATPlite luminescence assay; format: toxicity, cell-based
# LOX IMVI = test: Anticancer activity against human LOX IMVI cells assessed as cell growth inhibition; format: functional, cell-based; settings: dose 1-100 µM, DDE = dose-dependent effect
# OVCAR-3 = test: Anticancer activity against human OVCAR-3 cells assessed as cell growth inhibition; format: functional, cell-based; settings: dose 1-100 µM, DDE = dose-dependent effect
# PC-3M [19] = test: Cytotoxicity against human PC-3M cells expressing PTB/GFP fusion protein assessed as reduction in ATP level at 20 uM and measured after 24 to 48 hrs by ATPlite luminescence assay; format: toxicity, cell-based; settings: time 24-48 hrs
compound,measurement,setting,value
N=c1c2c(-c3ccccc3)c(-c3ccccc3)n(Cc3ccccc3)c2ncn1[C@H]1CC[C@H](O)CC1 [ML-246],Activity,T47D,Dde
same,Activity,A549,Dde
same,Activity,SF-295,Dde
same,Activity,UACC-62,Dde
same,Activity,[1],< 50%
same,Activity,[2],< 50%
same,Activity,RXF 393,Dde
same,Activity,SK-MEL-2,Dde
same,Activity,[3],< 50%
same,Activity,NCI-H460,Dde
same,Activity,CAKI-1,Dde
same,Ki,Histamine H1 receptor,3560 nM
same,Activity,HCT-116,Dde
same,Activity,[4],< 50%
same,Ki,[5],3260 nM
same,Activity,[6],< 50%
same,Activity,[7],< 50%
same,Activity,OVCAR-4,Dde
same,beta t1/2,[8],16.4 min
same,Activity,[9],< 50%
same,IC50,PC-3M [10]; read-out: IC50,200 nM
same,IC50,PC-3M [10]; read-out: pIC50 (converted),178 nM
same,Activity,[11],< 50%
same,Activity,[12],< 50%
same,Activity,HOP-62,Dde
same,Activity,MDA-MB-231,Dde
same,IC50,PC-3M [13],610 nM
same,Activity,[14],< 50%
same,Activity,HL-60(TB),Dde
same,Activity,[15],< 50%
same,Activity,UO-31,Dde
same,Activity,Malme-3M,Dde
same,Activity,[16],< 50%
same,Cmax,[17],910 nM
same,Activity,EKVX,Dde
same,Activity,NCI-H23,Dde
same,Activity,TK-10,Dde
same,Activity,SK-MEL-28,Dde
same,Activity,HT-29,Dde
same,IC50,[18],7650 nM
same,Activity,LOX IMVI,Dde
same,Activity,OVCAR-3,Dde
same,Activity,PC-3M [19],Toxic
